{"source": "ChEMBL document CHEMBL1122187", "about": "“Synthesis and antiviral activity of certain carbamoylpyrrolopyrimidine and pyrazolopyrimidine nucleosides” (1982)", "key": {"[1]": {"tested_on": "Vero", "experiment": "In vitro antiviral activity against parainfluenza type 3(para 3) virus was determined in african green monkey kidney (vero,V) expressed as virus rating. Toxic level(100 ug/mL)", "assay_type": "functional, Chlorocebus sabaeus", "procedure,_shortened": "(§1)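 Cell monolayers (18 h) infected with 320 TCID50 of virus. Compound was added within 15–30 min at half-log dilutions from 1000 to 1 μg/mL. After 72 h at 37 °C in 5% CO2, CPE was scored 0–4 by microscopy. VR = sum of (virus control − treated) scores, halved at partially toxic levels, divided by 10 × test cups per drug level.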"}, "[2]": {"tested_on": "Vero", "experiment": "In vitro antiviral activity against herpes simplex type 1 (HSV-1) virus was determined in african green monkey kidney (vero,V) expressed as virus rating. Toxic level(100 ug/mL)", "assay_type": "functional, Chlorocebus sabaeus", "procedure,_shortened": "as §1"}, "[3]": {"tested_on": "HEp-2", "experiment": "In vitro antiviral activity against vaccinia(VV) virus was determined in human laryngeal epithelioma (HEp-2,H)expressed as virus rating. Toxic level(100 ug/mL)", "assay_type": "functional", "procedure,_shortened": "as §1"}, "[4]": {"tested_on": "HEp-2", "experiment": "In vitro antiviral activity against parainfluenza type 3(para 3) virus was determined in human laryngeal epithelioma (HEp-2,H)expressed as virus rating. Toxic level(100 ug/mL)", "assay_type": "functional", "procedure,_shortened": "as §1"}, "[5]": {"tested_on": "HEp-2", "experiment": "In vitro antiviral activity against herpes simplex type 1 (HSV-1) virus was determined in human laryngeal epithelioma (HEp-2,H)expressed as virus rating. Toxic level(100 ug/mL)", "assay_type": "functional", "procedure,_shortened": "as §1"}, "[6]": {"tested_on": "Vero", "experiment": "In vitro antiviral activity against vaccinia(VV) virus was determined in african green monkey kidney (vero,V) expressed as virus rating. Toxic level(100 ug/mL)", "assay_type": "functional, Chlorocebus sabaeus", "procedure,_shortened": "as §1"}, "[7]": {"tested_on": "Vero", "experiment": "In vitro antiviral activity against parainfluenza type 3(para 3) virus was determined in african green monkey kidney (vero,V) expressed as virus rating", "assay_type": "functional, Chlorocebus sabaeus", "procedure,_shortened": "as §1"}, "[8]": {"tested_on": "Vero", "experiment": "In vitro antiviral activity against herpes simplex type 1 (HSV-1) virus was determined in african green monkey kidney (vero,V) expressed as virus rating", "assay_type": "functional, Chlorocebus sabaeus", "procedure,_shortened": "as §1"}, "[9]": {"tested_on": "Vero", "experiment": "In vitro antiviral activity against vaccinia(VV) virus was determined in african green monkey kidney (vero,V) expressed as virus rating", "assay_type": "functional, Chlorocebus sabaeus", "procedure,_shortened": "as §1"}, "[10]": {"tested_on": "Vero", "experiment": "Percentage plaque reduction was determined against venezuelan equine encephalitis (VEE) virus in african green monkey kidney (vero,V) at a conc of 250-500 ug/mL. Toxic level(10 ug/mL)", "assay_type": "functional, Chlorocebus sabaeus"}, "[11]": {"tested_on": "Vero", "experiment": "Percentage plaque reduction was determined against Sandfly fever (SF) virus in african green monkey kidney (vero,V) at a conc of 100-250 ug/mL. Toxic level(10 ug/mL)", "assay_type": "functional, Chlorocebus sabaeus"}, "[12]": {"tested_on": "Vero", "experiment": "Percentage plaque reduction was determined against pichinde(PICH) virus in african green monkey kidney (vero,V).Toxic level(10 ug/mL)", "assay_type": "functional, Chlorocebus sabaeus", "procedure,_shortened": "(§2)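 Infected Vero 24-well monolayers: virus adsorbed 1 h at 37 °C, then overlaid with agar holding dilutions of compound and incubated again at 37 °C with CO₂. Plaques were stained with crystal violet and counted. Inhibition was scored as % plaque reduction bands (10-30%, 31-60%, 61-90%), each tied to a drug concentration range.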"}, "[13]": {"tested_on": "Vero", "experiment": "Percentage plaque reduction was determined against rift valley fever(RVF) virus in african green monkey kidney (vero,V) at a conc of <25 ug/mL. Toxic level(10 ug/mL)", "assay_type": "functional, Chlorocebus sabaeus"}, "[14]": {"tested_on": "Vero", "experiment": "Percentage plaque reduction was determined against rift valley fever(RVF) virus in african green monkey kidney (vero,V) at a conc of 25-100 ug/mL. Toxic level(10 ug/mL)", "assay_type": "functional, Chlorocebus sabaeus"}, "[15]": {"tested_on": "Vero", "experiment": "Percentage plaque reduction was determined against Sandfly fever (SF) virus in african green monkey kidney (vero,V) at a conc of 25-100 ug/mL. Toxic level(10 ug/mL)", "assay_type": "functional, Chlorocebus sabaeus"}, "[16]": {"tested_on": "Vero", "experiment": "Percentage plaque reduction was determined against rift valley fever(RVF) virus in african green monkey kidney (vero,V) at a conc of 100-250 ug/mL. Toxic level(10 ug/mL)", "assay_type": "functional, Chlorocebus sabaeus"}, "[17]": {"tested_on": "Vero", "experiment": "Percentage plaque reduction was determined against Sandfly fever (SF) virus in african green monkey kidney (vero,V) at a conc of <25 ug/mL. Toxic level(10 ug/mL)", "assay_type": "functional, Chlorocebus sabaeus", "procedure,_shortened": "as §2"}, "[18]": {"tested_on": "Vero", "experiment": "Percentage plaque reduction was determined against yellow fever (YF) virus in african green monkey kidney (vero,V).Toxic level(10 ug/mL)", "assay_type": "functional, Chlorocebus sabaeus"}, "[19]": {"tested_on": "Vero", "experiment": "Percentage plaque reduction was determined against venezuelan equine encephalitis (VEE) virus in african green monkey kidney (vero,V) at a conc of 100-250 ug/mL. Toxic level(10 ug/mL)", "assay_type": "functional, Chlorocebus sabaeus"}, "[20]": {"tested_on": "Vero", "experiment": "In vitro antiviral activity against herpes simplex type 1 (HSV-1) virus was determined in african green monkey kidney (vero,V) expressed as virus rating. Toxic level(10 ug/mL)", "assay_type": "functional, Chlorocebus sabaeus", "procedure,_shortened": "as §1"}, "[21]": {"tested_on": "Vero", "experiment": "Percentage plaque reduction was determined against Sandfly fever (SF) virus in african green monkey kidney (vero,V) at a conc of 250-500 ug/mL. Toxic level(10 ug/mL)", "assay_type": "functional, Chlorocebus sabaeus"}, "[22]": {"tested_on": "Vero", "experiment": "Percentage plaque reduction was determined against rift valley fever(RVF) virus in african green monkey kidney (vero,V) at a conc of 250-500 ug/mL. Toxic level(10 ug/mL)", "assay_type": "functional, Chlorocebus sabaeus"}, "[23]": {"tested_on": "Vero", "experiment": "Percentage plaque reduction was determined against venezuelan equine encephalitis (VEE) virus in african green monkey kidney (vero,V) at a conc of <25 ug/mL", "assay_type": "functional, Chlorocebus sabaeus"}, "[24]": {"tested_on": "Vero", "experiment": "Percentage plaque reduction was determined against venezuelan equine encephalitis (VEE) virus in african green monkey kidney (vero,V) at a conc of 25-100 ug/mL. Toxic level(10 ug/mL)", "assay_type": "functional, Chlorocebus sabaeus"}, "[25]": {"tested_on": "Vero", "experiment": "In vitro antiviral activity against vaccinia(VV) virus was determined in african green monkey kidney (vero,V) expressed as virus rating. Toxic level(>1000 ug/mL)", "assay_type": "functional, Chlorocebus sabaeus", "procedure,_shortened": "as §1"}, "[26]": {"tested_on": "Vero", "experiment": "In vitro antiviral activity against herpes simplex type 1 (HSV-1) virus was determined in african green monkey kidney (vero,V) expressed as virus rating. Toxic level(>1000 ug/mL)", "assay_type": "functional, Chlorocebus sabaeus", "procedure,_shortened": "as §1"}, "[27]": {"tested_on": "HEp-2", "experiment": "In vitro antiviral activity against parainfluenza type 3 (para3) virus was determined in human laryngeal epithelioma (HEp-2,H)expressed as virus rating. Toxic level(100 ug/mL)", "assay_type": "functional", "procedure,_shortened": "as §1"}, "[28]": {"tested_on": "Vero", "experiment": "In vitro antiviral activity against parainfluenza type 3(para 3) virus was determined in african green monkey kidney (vero,V) expressed as virus rating. Toxic level(>1000 ug/mL)", "assay_type": "functional, Chlorocebus sabaeus", "procedure,_shortened": "as §1"}}}
{"smiles": "NC(=O)c1ncnc2c([C@@H]3O[C@H](CO)[C@@H](O)[C@H]3O)n[nH]c12", "values": [{"measurement": "Virus rating", "setting": "[1]", "result": 0}, {"measurement": "Virus rating", "setting": "[2]", "result": 0}, {"measurement": "Virus rating", "setting": "[3]", "result": 0.8}, {"measurement": "Virus rating", "setting": "[4]", "result": 0.4}, {"measurement": "Virus rating", "setting": "[5]", "result": 0}, {"measurement": "Virus rating", "setting": "[6]", "result": 0.6}]}
{"smiles": "CSc1ncnc2c([C@@H]3O[C@H](CO)[C@@H](O)[C@H]3O)n[nH]c12", "values": [{"measurement": "Virus rating", "setting": "[7]", "result": 1.3}, {"measurement": "Virus rating", "setting": "[8]", "result": 0.8}, {"measurement": "Virus rating", "setting": "[9]", "result": 1.4}]}
{"smiles": "O=C1N=CN=C2C([C@@H]3O[C@H](CO)[C@@H](O)[C@H]3O)=NNC12", "note": "(stereo not given in full)", "values": [{"measurement": "Plaque reduction", "setting": "[10]", "result": 0, "unit": "%"}, {"measurement": "Plaque reduction", "setting": "[11]", "result": 0, "unit": "%"}, {"measurement": "Plaque reduction", "setting": "[12]", "result": ">90", "unit": "%"}, {"measurement": "Plaque reduction", "setting": "[13]", "result": 0, "unit": "%"}, {"measurement": "Plaque reduction", "setting": "[14]", "result": 0, "unit": "%"}, {"measurement": "Plaque reduction", "setting": "[15]", "result": 0, "unit": "%"}, {"measurement": "Plaque reduction", "setting": "[16]", "result": 0, "unit": "%"}, {"measurement": "Plaque reduction", "setting": "[17]", "result": 0, "unit": "%"}, {"measurement": "Plaque reduction", "setting": "[18]", "result": 0, "unit": "%"}, {"measurement": "Plaque reduction", "setting": "[19]", "result": 0, "unit": "%"}, {"measurement": "Virus rating", "setting": "[20]", "result": 0.1}, {"measurement": "Plaque reduction", "setting": "[21]", "result": 0, "unit": "%"}, {"measurement": "Plaque reduction", "setting": "[22]", "result": 0, "unit": "%"}, {"measurement": "Plaque reduction", "setting": "[23]", "result": 0, "unit": "%"}, {"measurement": "Plaque reduction", "setting": "[24]", "result": 0, "unit": "%"}]}
{"smiles": "CSc1ncnc2c1ccn2[C@@H]1O[C@H](CO)[C@@H](O)[C@H]1O", "values": [{"measurement": "Virus rating", "setting": "[25]", "result": 1}, {"measurement": "Virus rating", "setting": "[26]", "result": 0.5}, {"measurement": "Virus rating", "setting": "[27]", "result": 1.5}, {"measurement": "Virus rating", "setting": "[3]", "result": 1.4}, {"measurement": "Virus rating", "setting": "[28]", "result": 0.9}, {"measurement": "Virus rating", "setting": "[5]", "result": 1.3}]}
